In assay [1] the test system is Bacillus subtilis. Put plainly: Antibacterial activity against Bacillus subtilis ATCC 6633 at 20 mg/ml after 24 hrs by agar diffusion test. In kind it is functional, organism-based. In outline:
(§1)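 Agar diffusion: bacteria grown 24 h at 37 °C on nutrient agar; wells cut in the seeded agar are filled with compound solution in DMSO. Read-out is the diameter of the clear zone around the application point.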

The subject of assay [2] is Bacillus. The assay can be described thus: Antibacterial activity against Bacillus idosus B 241 at 20 mg/ml after 24 hrs by agar diffusion test. It is filed as functional, organism-based. In outline:
as §1
(A growth-free zone around the sample is the usual read-out of agar diffusion tests.)

For assay [3], the system named is Priestia megaterium. Put plainly: Antibacterial activity against Bacillus megaterium NRRL 1353895 at 20 mg/ml after 24 hrs by agar diffusion test. In kind it is functional, organism-based. The procedure, abridged:
as §1

Assay [4] concerns Bacillus mycoides. The assay can be described thus: Antibacterial activity against Bacillus mycoides DSMZ 274 at 20 mg/ml after 24 hrs by agar diffusion test. In kind it is functional, organism-based. The procedure, abridged: as §1
Assay [5] concerns Bacillus cereus. Put plainly: Antibacterial activity against Bacillus cereus ATCC 11778 at 20 mg/ml after 24 hrs by agar diffusion test. In kind it is functional, organism-based. In outline: as §1
Assay [6] has as its system Acinetobacter johnsonii. The assay can be described thus: Antibacterial activity against Acinetobacter johnsonii ATCC 17909 at 20 mg/ml after 24 hrs by agar diffusion test. In kind it is functional. In outline: as §1
Assay [7] has as its system Micrococcus luteus. The assay can be described thus: Antibacterial activity against Sarcina lutea ATCC 9341 at 20 mg/ml after 24 hrs by agar diffusion test. In kind it is functional, organism-based. In outline:
as §1

Assay [8] concerns Micrococcus luteus. The assay can be described thus: Antibacterial activity against Micrococcus luteus ATCC 9631 at 20 mg/ml after 24 hrs by agar diffusion test. In kind it is functional, organism-based. In outline:
as §1

The test system of assay [9] is Bacillus subtilis. The assay can be described thus: Antibacterial activity against Bacillus subtilis ATCC 6633 at 4 mg/ml after 24 hrs by agar diffusion test. In kind it is functional, organism-based. The procedure, abridged:
as §1

The subject of assay [10] is Bacillus. The assay can be described thus: Antibacterial activity against Bacillus idosus B 241 at 4 mg/ml after 24 hrs by agar diffusion test. In kind it is functional, organism-based. In outline: as §1
In assay [11] the test system is Priestia megaterium. Put plainly: Antibacterial activity against Bacillus megaterium NRRL 1353895 at 4 mg/ml after 24 hrs by agar diffusion test. It is filed as functional, organism-based. In outline: as §1
Assay [12] concerns Bacillus mycoides. The assay can be described thus: Antibacterial activity against Bacillus mycoides DSMZ 274 at 4 mg/ml after 24 hrs by agar diffusion test. It is filed as functional, organism-based. The procedure, abridged: as §1
For assay [13], the system named is Bacillus cereus. Put plainly: Antibacterial activity against Bacillus cereus ATCC 11778 at 4 mg/ml after 24 hrs by agar diffusion test. In kind it is functional, organism-based. In outline:
as §1

In assay [14] the test system is Acinetobacter johnsonii. The assay can be described thus: Antibacterial activity against Acinetobacter johnsonii ATCC 17909 at 4 mg/ml after 24 hrs by agar diffusion test. It is filed as functional. In outline: as §1
Assay [15] concerns Micrococcus luteus. The assay can be described thus: Antibacterial activity against Sarcina lutea ATCC 9341 at 4 mg/ml after 24 hrs by agar diffusion test. In kind it is functional, organism-based. The procedure, abridged:
as §1

Assay [16] deals with Micrococcus luteus. The assay can be described thus: Antibacterial activity against Micrococcus luteus ATCC 9631 at 4 mg/ml after 24 hrs by agar diffusion test. In kind it is functional, organism-based. In outline:
as §1

For a further assay, the system named is Candida tropicalis. Put plainly: Antifungal activity against Candida tropicalis ATCC 20336 at 25 mg/ml after 72 hrs by agar diffusion test. It is filed as functional. The note with it: ATCC 20336, 72 h, read-out: DIZ. The procedure, abridged:
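Yeast grown on yeast peptone dextrose agar; wells cut in the seeded agar are filled with compound solution in DMSO. Read-out is the diameter of the clear inhibition zone.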

Our source for the inhibition zone (IZ) and zone of inhibition values is ChEMBL document CHEMBL1932986, “Synthesis and in vitro antimycobacterial activity of compounds derived from (R)- and (S)-2-amino-1-butanol - The crucial role of the configuration” (Eur J Med Chem, 2012).

On to GENTAMICIN, for which the inhibition zone (IZ) was 30 mm in the assay on Bacillus subtilis [1]; 35 mm with Bacillus [2]; 36 mm with Priestia megaterium [3]; 32 mm with Bacillus mycoides [4]; 29 mm in the assay on Bacillus cereus [5]; 39 mm in the assay with Acinetobacter johnsonii [6]. The inhibition zone (IZ) in the assay with Micrococcus luteus [7] came out at 34 mm; in the assay with Micrococcus luteus [8] it was 38 mm; with Bacillus subtilis [9] it was 27 mm; in the assay on Bacillus [10], 29 mm; in the assay on Priestia megaterium [11], 30 mm; in the assay with Bacillus mycoides [12] it was 28 mm. The inhibition zone (IZ) was determined as 26 mm in the assay on Bacillus cereus [13], 31 mm in the assay on Acinetobacter johnsonii [14], 28 mm with Micrococcus luteus [15] and 28 mm in the assay with Micrococcus luteus [16].

With `OC(Cn1cncn1)(Cn1cncn1)c1ccc(F)cc1F` [FLUCONAZOLE], the zone of inhibition at 25000 µg/mL with Candida tropicalis was found to be 35 mm.
